Assay results reported in ChEMBL document CHEMBL1126129, “Flavones. 3. Synthesis, biological activities, and conformational analysis of isoflavone derivatives and related compounds” (1992).
The source made the active and inactive calls. No cut-off for these calls is given here.

Assays:
[1] = tested on: Rattus norvegicus; assay: In vivo inhibition of carrageenan-induced paw oedema in rats following 50 mg/kg administration.; format: functional
Summary of the method: (§1)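 Male Sprague-Dawley rats, housed 1 week, 160-200 g at test, groups of six. Dosed orally in 0.5% aqueous methocel 2 h before carrageenan challenge; controls got vehicle. Paw volume measured by mercury plethysmometer immediately and 3 h later. % inhibition = (Δcontrol − Δtest)/Δcontrol × 100, compared with control by analysis of variance. Usually one experiment per compound.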

[2] = tested on: Rattus norvegicus; assay: Antihypertensive activity was measured as decrease in systolic blood pressure in spontaneously hypertensive rats at 75 mg/kg, po 2 hours after dosing; NS denotes not significant; format: functional, organism-based; design: dose 75 mg/kg; details: Artery
Summary of the method: (§2)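 Male spontaneously hypertensive rats (Wistar-Kyoto strain), five per dose group. Systolic arterial pressure measured by indirect tail cuff. Dosing was 75 mg/kg po, or 30 mg/kg iv for one analog. Percentage fall in systolic pressure recorded at stated hours after dosing. Significance vs control at p < 0.05; non-significant falls flagged.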

[3] = tested on: Rattus norvegicus; assay: Antihypertensive activity was measured as decrease in systolic blood pressure in spontaneously hypertensive rats at 75 mg/kg, po 5 hours after dosing; format: functional, Artery; summary of the method: as §2
[4] = tested on: Rattus norvegicus; assay: Antihypertensive activity was measured as decrease in systolic blood pressure in spontaneously hypertensive rats at 75 mg/kg, po 7.5 hours after dosing; format: functional, Artery; summary of the method: as §2
[5] = tested on: Rattus norvegicus; assay: Antihypertensive activity was measured as decrease in systolic blood pressure in spontaneously hypertensive rats at 75 mg/kg, po 24 hours after dosing; format: functional, Artery; summary of the method: as §2
[6] = tested on: Rattus norvegicus; assay: Antiinflammatory activity was measured as %inhibition of carrageenan-induced paw edema in male rats at 50 mg/kg dose; format: functional; summary of the method: as §1
[7] = tested on: Rattus norvegicus; assay: Antihypertensive activity was measured as decrease in systolic blood pressure in spontaneously hypertensive rats at 75 mg/kg, po 2 hours after dosing; format: functional, Artery; summary of the method: as §2
[8] = tested on: Rattus norvegicus; assay: Antiinflammatory activity was measured as inhibition of carrageenan-induced paw edema in male rats at 25 mg/kg dose; format: functional; summary of the method: as §1
[9] = tested on: Rattus norvegicus; assay: Antihypertensive activity was measured as decrease in systolic blood pressure in spontaneously hypertensive rats at 75 mg/kg, po 24 hours after dosing; NS denotes not significant; format: functional, organism-based; design: dose 75 mg/kg; details: Artery; summary of the method: as §2
[10] = tested on: Rattus norvegicus; assay: Antihypertensive activity was measured as decrease in systolic blood pressure in spontaneously hypertensive rats at 75 mg/kg, po 7.5 hours after dosing; NS denotes not significant; format: functional, organism-based; design: dose 75 mg/kg; details: Artery; summary of the method: as §2
[11] = tested on: Rattus norvegicus; assay: Antihypertensive activity was measured as decrease in systolic blood pressure in spontaneously hypertensive rats at 75 mg/kg, po 5 hours after dosing; NS denotes not significant; format: functional, organism-based; design: dose 75 mg/kg; details: Artery; summary of the method: as §2
[12] = tested on: Rattus norvegicus; assay: Antiinflammatory activity was measured as inhibition of carrageenan-induced paw edema in male rats at 4 mg/kg dose; format: functional; summary of the method: as §1
[13] = tested on: Rattus norvegicus; assay: Antihypertensive activity was measured as decrease in systolic blood pressure in spontaneously hypertensive rats at 30 mg/kg, iv 2 hours after dosing; NS denotes not significant; format: functional, organism-based; design: dose 30 mg/kg; details: Artery; summary of the method: as §2
[14] = tested on: Rattus norvegicus; assay: Antiinflammatory activity was measured as %inhibition of carrageenan-induced paw edema in male rats at 25 mg/kg dose; format: functional; summary of the method: as §1

## Cc1oc2cc(OCC(O)CNC(C)C)ccc2c(=O)c1-c1ccccc1 (stereo not drawn)
[1]
  inhibition in vivo at 50 mg/kg: 19%
[2]
  Decrease in SBP: inactive
[3]
  Decrease in SBP: 12%
[4]
  Decrease in SBP: 19%
[5]
  Decrease in SBP: 17%

## CC(C)NCC(O)COc1ccc2c(=O)cc(-c3ccccc3)oc2c1 (stereo not drawn)
[6]
  inhibition in vivo at 50 mg/kg: 14.5%
[7]
  Decrease in SBP: 12%
[3]
  Decrease in SBP: 18%
[4]
  Decrease in SBP: 23%
[5]
  Decrease in SBP: 16%

## CN(C)CCCOc1ccc2c(=O)cc(-c3ccccc3)oc2c1
[1]
  inhibition in vivo at 50 mg/kg: 13%

## O=c1cc(-c2ccccc2)oc2cc(OCCCNC3CCCC3)ccc12
[1]
  inhibition in vivo at 50 mg/kg: 21%

## CC(C)(C)NCCCOc1ccc2c(=O)cc(-c3ccccc3)oc2c1
[1]
  inhibition in vivo at 50 mg/kg: 34%

## O=c1cc(-c2ccccc2)oc2cc(OCCCNC3CCCCCCC3)ccc12
[1]
  inhibition in vivo at 50 mg/kg: 26%

## CC(C)NCC(O)COc1ccc2c(=O)c(-c3ccccc3)c(C(C)C)oc2c1 (stereo not drawn)
[1]
  inhibition in vivo at 50 mg/kg: 28%
[7]
  Decrease in SBP: 18%
[3]
  Decrease in SBP: 20%
[4]
  Decrease in SBP: 25%
[5]
  Decrease in SBP: 15%

## O=c1c(-c2ccccc2)coc2cc(OCC(O)CNC3CCCCCCC3)ccc12 (stereo not drawn)
[1]
  inhibition in vivo at 50 mg/kg: 21%
[8]
  inhibition in vivo at 25 mg/kg: 41%
[2]
  Decrease in SBP: inactive
[9]
  Decrease in SBP: inactive
[10]
  Decrease in SBP: inactive
[11]
  Decrease in SBP: inactive

## CC(C)NCC(O)COc1ccc2c(=O)c(-c3ccccc3)c(C(F)(F)F)oc2c1 (stereo not drawn)
[1]
  inhibition in vivo at 50 mg/kg: 28%
[2]
  Decrease in SBP: inactive
[3]
  Decrease in SBP: 16%
[4]
  Decrease in SBP: 16%
[5]
  Decrease in SBP: 20%

## CC(C)NCC(O)COc1ccc2c(=O)c(-c3ccccc3)c(-c3ccco3)oc2c1 (stereo not drawn)
[1]
  inhibition in vivo at 50 mg/kg: 19%
[2]
  Decrease in SBP: inactive
[9]
  Decrease in SBP: inactive
[4]
  Decrease in SBP: 15%
[11]
  Decrease in SBP: inactive

## CC(C)NCC(O)COc1ccc2c(=O)c(-c3ccccc3)c(C3CCCCC3)oc2c1 (stereo not drawn)
[1]
  inhibition in vivo at 50 mg/kg: 24%
[2]
  Decrease in SBP: inactive
[9]
  Decrease in SBP: inactive
[10]
  Decrease in SBP: inactive
[11]
  Decrease in SBP: inactive

## Clc1cccc(Cl)c1NC1=NCCN1 [CLONIDINE]
[3]
  Decrease in SBP: 15%

## COc1ccc2c(c1)c(CC(=O)O)c(C)n2C(=O)c1ccc(Cl)cc1 [INDOMETHACIN]
[12]
  Inhibition: 44.6%

## CC(C)NCC(O)COc1ccc2c(=O)c(-c3ccccc3)c(Cc3ccccc3)oc2c1 (stereo not drawn)
[1]
  inhibition in vivo at 50 mg/kg: -3.4%
[2]
  Decrease in SBP: inactive
[9]
  Decrease in SBP: inactive
[10]
  Decrease in SBP: inactive
[11]
  Decrease in SBP: inactive

## CC(C)NCC(O)COc1ccc2c(=O)c(-c3ccccc3)coc2c1 (stereo not drawn)
[1]
  inhibition in vivo at 50 mg/kg: 33%
[2]
  Decrease in SBP: inactive
[3]
  Decrease in SBP: 11%
[4]
  Decrease in SBP: 14%
[5]
  Decrease in SBP: 21%

## CCCNCC(O)COc1cccc2c(=O)c(-c3ccccc3)coc12 (stereo not drawn)
[13]
  Decrease in SBP: inactive

## Cc1oc2cc(OCC(O)C[N+](C)(C)C(C)C)ccc2c(=O)c1-c1ccccc1.[I-] (stereo not drawn)
[1]
  inhibition in vivo at 50 mg/kg: 36%
[2]
  Decrease in SBP: inactive
[9]
  Decrease in SBP: inactive
[4]
  Decrease in SBP: 0.1%
[11]
  Decrease in SBP: inactive

## CCCNCC(O)COc1ccc2c(=O)c(-c3ccccc3)c(C(F)(F)F)oc2c1 (stereo not drawn)
[1]
  inhibition in vivo at 50 mg/kg: 22%
[2]
  Decrease in SBP: inactive
[3]
  Decrease in SBP: 11%
[4]
  Decrease in SBP: 12%
[5]
  Decrease in SBP: 17%

## Cc1oc2cc(OCC(O)CN(C)C(C)C)ccc2c(=O)c1-c1ccccc1 (stereo not drawn)
[1]
  inhibition in vivo at 50 mg/kg: 19%
[2]
  Decrease in SBP: inactive
[9]
  Decrease in SBP: inactive
[10]
  Decrease in SBP: inactive
[11]
  Decrease in SBP: inactive

## CCCNCCCOc1ccc2c(=O)cc(-c3ccccc3)oc2c1
[1]
  inhibition in vivo at 50 mg/kg: 18%

## CC(C)NCC(O)COc1ccc2c(=O)c(-c3ccccc3)c(-c3ccccc3)oc2c1 (stereo not drawn)
[6]
  inhibition in vivo at 50 mg/kg: 24.6%
[7]
  Decrease in SBP: 15%
[14]
  inhibition in vivo at 25 mg/kg: 32%
[3]
  Decrease in SBP: 23%
[4]
  Decrease in SBP: 30%
[5]
  Decrease in SBP: 34%

## CCCCCNCCCOc1ccc2c(=O)cc(-c3ccccc3)oc2c1
[1]
  inhibition in vivo at 50 mg/kg: -9%

## CC(C)NCCCOc1ccc2c(=O)cc(-c3ccccc3)oc2c1
[1]
  inhibition in vivo at 50 mg/kg: 41%

## COc1c(-c2ccccc2)oc2cc(OCCCNC(C)C)ccc2c1=O
[1]
  inhibition in vivo at 50 mg/kg: -2%
